Shown are actives, neighbours in structure and some others; about 3.5% of the full set was active somewhere.
pPAFAH FP inh: pPAFAH enzyme inhibitors, primary screen, biochemical, fluorescence polarization, human | inhibition, % at 3.39 µM | recombinant pPAFAH, FP-rhodamine probe fluorescence polarization | 330,000 compounds, 1.5% hits;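 active = inhibition above the mean inhibition across the screen plus 3 SD, cut at about 25% in these data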;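 note: inhibitors block binding of the rhodamine activity-based probe so polarization drops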
Apaf1 inhib: inhibitors of human Apaf-1 apoptosome, primary screen, biochemical, DEVD-Rh110 fluorescence, uHTS; inhibition, % at 20 µM; 330,000 compounds, 0.71% hits; reconstituted apoptosome caspase-3 activity; Apoptotic protease-activating factor 1 (Homo sapiens), O14727; AID 489030, 2010; active = inhibition of at least 40% at 20 µM
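System: Apoptosome proteins | Medium: Hepes pH 7.5 with detergent and BSA | Also added: Cytochrome c trigger plus (Z-DEVD)2-Rh110 caspase-3 substrate | Incubation: 30 min compound preincubation, 50 min activation, room temperature | Detection: Rhodamine 110 fluorescence at Ex 480/Em 540 nm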
PAFAH1B2 FP inh: PAFAH1B2 enzyme inhibitors, primary screen, biochemical, fluorescence polarization, human. recombinant PAFAH1B2, FP-rhodamine activity probe. 340,000 compounds, 1.2% hits. inhibition, % at 3.39 µM. AID 492953, 2010. Platelet-activating factor acetylhydrolase IB subunit alpha2 (Homo sapiens), P68402;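 active = inhibition above the mean of all tested compounds plus 3 SD, cut at about 24% in these data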
PREPL inh: PREPL enzyme inhibitors, primary screen, biochemical, fluorescence polarization. recombinant PREPL, fluorescence polarization activity-based probe. inhibition, % at 5.96 µM. 320,000 compounds, 0.68% hits. AID 2751, 2010
PAFAH2 FP inh: PAFAH2 enzyme inhibitors, primary screen, biochemical, fluorescence polarization, human; inhibition, % at 3.39 µM; 340,000 compounds, 0.99% hits; recombinant PAFAH2, FP-rhodamine activity probe; Platelet-activating factor acetylhydrolase 2, cytoplasmic (Homo sapiens), Q99487;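 active = inhibition above the mean over all tested compounds plus 3 SD, cut at about 30% in these data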;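 note: inhibitors block probe labeling of enzyme so polarization drops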
PAFAH1B3 inh: PAFAH1B3 enzyme inhibitors, primary screen, biochemical, fluorescence polarization, human. recombinant PAFAH1B3, FP-rhodamine probe. inhibition, % at 3.39 µM. 340,000 compounds, 0.28% hits. AID 492972, 2010;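 active = inhibition above the screen-wide average of all tested compounds plus 3 SD, cut at about 25% in these data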
PREPL inh cf: human PREPL enzyme inhibitors, confirmation, biochemical, fluorescence polarization. shares compounds with PREPL inh. recombinant PREPL, fluorescence polarization activity probe. inhibition, % at 5.96 µM. 2,000 compounds, 67% hits
Numbers stand for hits; . = inactive; / = not tested or not shown. Cut-off read from the data, not from the text of the source, unless noted: active = inhibition above about 43%; inactive = the rest.

SMILES	pPAFAH FP inh	Apaf1 inhib	PAFAH1B2 FP inh	PREPL inh	PAFAH2 FP inh	PAFAH1B3 inh	PREPL inh cf
Cc1nc2sc3c(c2c(=O)o1)CCCC3	.	.	.	.	.	.	/
COc1ccc(NC(=O)Nc2cccc3c2O[C@H](CN(C)S(=O)(=O)c2ccccc2)[C@@H](C)CN([C@H](C)CO)C3=O)cc1	.	.	.	.	.	.	/
COc1cc(/C=C2/SC(=S)N(Cc3ccccc3)C2=O)ccc1OS(C)(=O)=O	.	.	.	.	.	.	/
COc1cc(O)c(C(CCN2CCCC2)c2cc(OC)c(OC)c(OC)c2)c(OC)c1 (centres undefined)	.	.	.	45	.	.	47
CC(=O)n1cc([C@@H]2C=C(C(=O)N3CCN(C)CC3)O[C@H](OCc3ccc(CO)cc3)C2)c2ccccc21	.	.	.	45.8	.	.	52.0
CC(C)(C)[C@H]1C=C(C(=O)N2CCN(Cc3ccc4c(c3)OCO4)CC2)O[C@@H](OCCCCO)C1	.	.	.	44.0	.	.	.
Cc1ccc(C)c(-c2nn(-c3cc(N4CCN(CCO)CC4)ccc3[N+](=O)[O-])c(=O)c3ccccc23)c1	.	.	.	62	.	.	57
Cc1nccc(-c2cccc(NC(=O)c3ccccc3Cl)c2)n1	.	.	.	.	.	.	/
COc1ccc(N2CCN(CCC(O)c3ccc4ccccc4c3)CC2)cc1 (centres undefined)	.	.	.	71	.	.	68
CC1CCc2sc(C(=O)NNC(=S)NC3CC3)cc2C1 (centres undefined)	.	.	.	.	.	.	/
O=C1NNC(c2ccccc2)=N/C1=C\c1ccccc1Cl	/	/	.	/	.	.	/
COc1cc(/C=C2\CC/C(=C\c3cc(OC)c(OC)c(OC)c3)C2=O)cc(OC)c1OC	.	.	.	.	.	.	/
Cc1c(CN2CCN(CC(C)C)C(CCO)C2)[nH]c2ccc(Cl)cc12 (centres undefined)	.	.	.	46	.	.	44
CCOC(=O)C1CCCN(C(=O)COc2ccc(S(=O)(=O)N3CCOCC3)cc2)C1 (centres undefined)	.	.	.	.	.	.	/
Cc1c(Cl)cnc(NC(=O)COC(=O)c2ccncc2)c1Cl	.	.	.	.	.	.	/
CC(C)NCC(O)Cn1c2c(c3ccccc31)CCc1c-2cnn1-c1ccccc1 (centres undefined)	.	.	.	66	.	.	82
Cc1ccc(C(=O)N2CCN(Cc3ccccc3)CC2)cc1S(=O)(=O)N1CCOCC1	/	.	.	/	.	.	/
COc1ccc(CCC(=O)Nc2ccc(C)c(S(=O)(=O)N(C)C)c2)cc1OC	.	.	.	.	.	.	/
C[C@H](CO)N1C[C@H](C)[C@H](CN(C)Cc2ccccc2)Oc2c(NC(=O)Nc3ccc(F)cc3)cccc2C1=O	.	.	.	53	.	.	55
Fc1ccc2[nH]c3c(N4CCN(c5ccccc5)CC4)ncnc3c2c1	.	.	.	62	.	.	48
Cc1ccsc1/C=N/Nc1nc2ccccc2s1	.	.	.	46	.	.	55
C=CCN(c1ccccc1OC)S(=O)(=O)c1cccc(C(=O)OCC(=O)c2c(N)n(C)c(=O)n(C)c2=O)c1	/	/	.	/	.	.	/
N#C/C(=C(/O)CSc1nnc(Cc2cccs2)n1C1CCCCC1)c1nc2ccccc2[nH]1	.	.	.	43	.	.	.
